Source: ChEMBL document CHEMBL2062372, “Biotin analogues with antibacterial activity are potent inhibitors of biotin protein ligase” (ACS Med Chem Lett, 2012)
In brackets after ≈: the same amount, converted by molar mass.

What was measured:
[1] = Displacement of [3H]-biotin from Staphylococcus aureus BPL after 20 mins by scintillation counting
Procedure, shortened: (§1)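 Purified recombinant BPL was tested in an in vitro biotinylation assay that measured incorporation of radiolabeled biotin into protein. Ki is reported where inhibition was seen, as the mean (standard error) of three independent experiments.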

[2] = Displacement of [3H]-biotin from Escherichia coli BPL after 20 mins by scintillation counting; procedure, shortened: as §1
Biotin--protein ligase = biological target: T1, Biotin--protein ligase (Homo sapiens, UniProt P50747); test: Displacement of [3H]-biotin from human BPL after 20 mins by scintillation counting; procedure, shortened: as §1
T1 sequence (P50747 whole entry): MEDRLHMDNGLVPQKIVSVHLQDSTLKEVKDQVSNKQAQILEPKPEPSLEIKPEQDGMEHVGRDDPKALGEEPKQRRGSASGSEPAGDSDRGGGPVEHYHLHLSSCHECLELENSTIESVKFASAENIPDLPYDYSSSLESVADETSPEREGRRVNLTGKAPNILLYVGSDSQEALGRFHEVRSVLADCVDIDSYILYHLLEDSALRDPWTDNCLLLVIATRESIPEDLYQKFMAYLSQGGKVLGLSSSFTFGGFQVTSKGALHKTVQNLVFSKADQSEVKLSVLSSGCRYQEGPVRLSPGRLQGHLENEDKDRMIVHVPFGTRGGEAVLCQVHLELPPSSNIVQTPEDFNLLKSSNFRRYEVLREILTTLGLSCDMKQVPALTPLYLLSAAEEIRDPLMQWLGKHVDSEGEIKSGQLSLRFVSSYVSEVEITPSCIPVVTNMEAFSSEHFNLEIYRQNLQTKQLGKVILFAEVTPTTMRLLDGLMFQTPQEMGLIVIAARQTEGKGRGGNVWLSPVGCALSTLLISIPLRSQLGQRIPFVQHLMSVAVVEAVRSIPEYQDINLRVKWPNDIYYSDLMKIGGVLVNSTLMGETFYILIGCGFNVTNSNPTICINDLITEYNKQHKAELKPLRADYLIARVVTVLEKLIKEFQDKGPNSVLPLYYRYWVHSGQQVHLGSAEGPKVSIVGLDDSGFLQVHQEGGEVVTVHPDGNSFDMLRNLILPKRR

HepG2 = test: Cytotoxicity against human HepG2 cells assessed as change in metabolic activity at 64 ug/ml after 24 to 48 hrs by WST1 assay; type: ADME, cell-based
[3] = Selectivity ratio of Ki for human BPL to Ki for Staphylococcus aureus BPL
Procedure, shortened: (§2)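 Selectivity is the ratio of Ki values from the radiolabeled-biotin incorporation assay with purified recombinant BPLs. Each Ki is the mean of three independent experiments.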

[4] = Selectivity ratio of Ki for Escherichia coli BPL to Ki for human BPL; procedure, shortened: as §2
[5] = Selectivity ratio of Ki for Escherichia coli BPL to Ki for Staphylococcus aureus BPL; procedure, shortened: as §2
[6] = Binding affinity to Staphylococcus aureus BPL by surface plasmon resonance
Procedure, shortened: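 S. aureus BPL was immobilized on the SPR surface, with varying inhibitor concentrations in the running buffer. Ka and kd come from the sensorgrams. KD was calculated from steady-state affinity where on and off rates were too fast for kinetic evaluation.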

Staphylococcus aureus [7] = test: Antibacterial activity against methicillin-susceptible Staphylococcus aureus after 16 to 24 hrs by broth microdilution method; type: functional
Staphylococcus aureus [8] = test: Antibacterial activity against methicillin-resistant Staphylococcus aureus after 16 to 24 hrs by broth microdilution method; type: functional
Staphylococcus = test: Antibacterial activity against coagulase-negative Staphylococcus after 16 to 24 hrs by broth microdilution method; type: functional

| SMILES | Ki (Biotin--protein ligase) | Ratio Ki [3] | Ratio Ki [4] | Ratio Ki [5] | Ki [1] | Ki [2] | Activity (HepG2) | Kd [6] | MIC50 (Staphylococcus aureus [7]) | MIC90 (Staphylococcus aureus [7]) | MIC50 (Staphylococcus aureus [8]) | MIC90 (Staphylococcus aureus [8]) | MIC50 (Staphylococcus) | MIC90 (Staphylococcus) |
| --- | --- | --- | --- | --- | --- | --- | --- | --- | --- | --- | --- | --- | --- | --- |
| C#CCCCC[C@@H]1SC[C@@H]2NC(=O)N[C@@H]21 | 0.2 µM | 2.5 | 4.5 | 11.3 | 0.08 µM | 0.9 µM | Non-toxic | 0.08 µM | 8 µg/mL (≈ 35.7 µM) | 16 µg/mL (≈ 71.3 µM) | 8 µg/mL (≈ 35.7 µM) | 16 µg/mL (≈ 71.3 µM) | 4 µg/mL (≈ 17.8 µM) | 8 µg/mL (≈ 35.7 µM) |
| NCCCCC[C@@H]1SC[C@@H]2NC(=O)N[C@@H]21 | > 20 µM |  |  |  | > 20 µM | > 20 µM |  |  |  |  |  |  |  |  |
| CCCCC[C@@H]1SC[C@@H]2NC(=O)N[C@@H]21 | 0.14 µM | 2.8 | 7.9 | 22 | 0.05 µM | 1.1 µM | Non-toxic | 0.06 µM | 8 µg/mL (≈ 37.3 µM) | 16 µg/mL (≈ 74.6 µM) | 8 µg/mL (≈ 37.3 µM) | 16 µg/mL (≈ 74.6 µM) | 2 µg/mL (≈ 9.33 µM) | 8 µg/mL (≈ 37.3 µM) |
| NCCCC[C@@H]1SC[C@@H]2NC(=O)N[C@@H]21 | > 20 µM |  |  |  | > 20 µM | > 20 µM |  |  |  |  |  |  |  |  |

Now from value to compound, other results behind:

| Ki (Biotin--protein ligase) | Ratio Ki [3] | Ratio Ki [4] | Ratio Ki [5] | SMILES | Ki [1] | Ki [2] | Activity (HepG2) | Kd [6] | MIC50 (Staphylococcus aureus [7]) | MIC90 (Staphylococcus aureus [7]) | MIC50 (Staphylococcus aureus [8]) | MIC90 (Staphylococcus aureus [8]) | MIC50 (Staphylococcus) | MIC90 (Staphylococcus) |
| --- | --- | --- | --- | --- | --- | --- | --- | --- | --- | --- | --- | --- | --- | --- |
| > 20 µM |  |  |  | O=C1N[C@H]2[C@H](CS[C@H]2CCCCCCO)N1 | > 20 µM | > 20 µM | Non-toxic |  |  |  |  |  |  |  |
| 12 µM | 5 | 1.7 | 8.3 | C#CCCCCCC[C@@H]1SC[C@@H]2NC(=O)N[C@@H]21 | 2.4 µM | 20 µM | Non-toxic |  |  |  |  |  |  |  |
| 3.85 µM | 1.1 | 1 | 1.2 | O=C1N[C@H]2[C@H](CS[C@H]2CCCCCO)N1 | 3.37 µM | 3.96 µM |  | 2.5 µM |  |  |  |  |  |  |
| 6.43 µM | 12.4 | 1.1 | 14 | CCCCCC[C@@H]1SC[C@@H]2NC(=O)N[C@@H]21 | 0.52 µM | 7.3 µM | Non-toxic |  |  |  |  |  |  |  |
| 3.5 µM | 11.7 | 2.1 | 24.4 | C#CCCCCC[C@@H]1SC[C@@H]2NC(=O)N[C@@H]21 | 0.3 µM | 7.33 µM | Non-toxic |  |  |  |  |  |  |  |
